Where “and” joins values, the source holds several entries; their conditions need not be identical. Equal entries are not always repeated.

The nature of this experiment: Antioxidant activity assessed as formazan formation induced absorbance changes at 25 ppm at 570 nm at 37 degC for 6 hrs by MTT assay. It counts as functional. In short, it runs like this:
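Cell-free redox assay: MTT in water (190 µL) vortexed 1 min with sample (10 µL) in DMSO in a capped 2 mL glass vial. DMSO (200 µL) then added to give 50:50 water-DMSO, and the mixture vortexed again. Incubated 6 h at 37 °C, then 200 µL read at 570 nm for formazan. Triplicates, experiment repeated 10 times, mean absorbance reported.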
For orientation: Tetrazolium assays rely on reduction of a dye to a coloured formazan, in cell work by metabolically active cells.
`CCCCCCCCCCCCCCCCCCC(=O)O`: the deltaA worked out at 0.53.

Turning to `O=C(O)CCc1ccc(O)cc1`, the deltaA turned out to be 0.17.

For `CCCCCCCCCC(=O)O`, the deltaA was found to be 0.51.

For `COc1ccccc1-c1cc(=O)c2c(OC)cccc2o1`, the deltaA is 0.27.

For `CC(C)CCC[C@@H](C)[C@H]1CC[C@H]2[C@@H]3CC=C4C[C@@H](O[C@@H]5O[C@H](CO)[C@@H](O)[C@H](O)[C@H]5O)CC[C@]4(C)[C@H]3CC[C@]12C`, the deltaA came out at 0.3.

Consider `O=C(O[C@@H]1Cc2c(O)cc(O)cc2O[C@@H]1c1ccc(O)c(O)c1)c1cc(O)c(O)c(O)c1`, for which the deltaA worked out at 1.18.

Consider `CCCCCCCCCCCCCCCCCC(=O)O`, for which the deltaA turned out to be 0.47.

Consider `CC12CCC(CC1=O)C2(C)C` (centres undefined), for which the deltaA was 0.24.

In the case of `O=c1c(-c2ccc(O)cc2)coc2cc(O[C@@H]3O[C@H](CO)[C@@H](O)[C@H](O)[C@H]3O)cc(O)c12`, the deltaA came out at 0.33.

As to `Oc1cc(O)c2c(c1)OC(c1ccc(O)c(O)c1)C(O)C2` (racemic), the deltaA worked out at 1.18.

Consider `CC(C)(C)c1cc(O)ccc1O`, for which the deltaA came out at 0.51.

With `CCCCCCCCC(=O)O`, the deltaA was found to be 0.16.

`Oc1cc(O)c2c(c1)O[C@@H](c1cc(O)c(O)c(O)c1)[C@H](O)C2`: the deltaA amounted to 0.99.

On to `COc1ccc(-c2cc(=O)c3ccc(OC)cc3o2)cc1`, for which the deltaA came to 0.17.

On to `CCCCCCCCCCCC(=O)O`, for which the deltaA was 0.19.

In the case of `CCCCCCCCCCCCCCCCC(=O)O`, the deltaA worked out at 0.91.

With `COc1cc(C(=O)O)ccc1O`, the deltaA is 0.19.

On to `CC(C)CCC[C@@H](C)[C@H]1CC[C@H]2[C@@H]3CC=C4C[C@@H](O)CC[C@]4(C)[C@H]3CC[C@]12C`, for which the deltaA was found to be 0.22.

Regarding `Oc1cc(O)c2c(c1)O[C@@H](c1ccc(O)c(O)c1)[C@H](O)C2`, the deltaA amounted to 0.53.

Regarding `COC(=O)/C=C/C(C)=C\C=C\C(C)=C\C=C\C=C(C)\C=C\C=C(C)\C=C\C(=O)O`, the deltaA worked out at 0.61.

On to `CCCCCCCCCCCCCC(=O)O`, for which the deltaA amounted to 0.58.

Regarding `Cc1cc(C(C)(C)C)c(O)c(C(C)(C)C)c1`, the deltaA came out at 0.51.

With `O=C(/C=C/c1ccc(O)c(O)c1)O[C@@H]1C[C@](O)(C(=O)O)C[C@@H](O)[C@H]1O`, the deltaA came to 0.72.

As to `COc1ccc(-c2cc(=O)c3ccc(O)cc3o2)cc1`, the deltaA turned out to be 0.23.

`O=c1c(O)c(-c2ccc(O)c(O)c2)oc2cc(O)cc(O)c12`: the deltaA was 0.75 and 0.3.

As to `Oc1cc(O)c2c(c1)O[C@H](c1ccc(O)c(O)c1)[C@H](O)C2`, the deltaA turned out to be 0.17.

For `C[C@@H]1O[C@@H](Oc2c(-c3ccc(O)c(O)c3)oc3cc(O)cc(O)c3c2=O)[C@H](O)[C@H](O)[C@H]1O`, the deltaA was found to be 0.3.

Regarding `CCCCC/C=C\C/C=C\CCCCCCCC(=O)O`, the deltaA turned out to be 0.68.

In the case of `O=c1cc(-c2ccccc2)oc2cc(O)cc(O)c12`, the deltaA came to 0.3.

In the case of `CCCCCCCCCCCCCCCCCCCCCCC(=O)O`, the deltaA turned out to be 0.27.

Turning to `COc1ccc(-c2coc3cc(O)cc(O)c3c2=O)cc1`, the deltaA turned out to be 0.37.

With `O=C(O)/C=C/c1ccc(O)cc1`, the deltaA is 0.15.

`Cc1cccc(O)c1O`: the deltaA was determined as 0.86.

With `O=c1c(-c2ccc(O)cc2)coc2cc(O)cc(O)c12`, the deltaA stood at 0.29.

As to `CCCCCCCCCCCCCCCCCCCCCC(=O)O`, the deltaA was determined as 0.25.

In the case of `CCCCCCCCCCCCCCCCCCCCCCCC(=O)O`, the deltaA came out at 0.16.

On to `COc1cc(/C=C/C(=O)O)ccc1O`, for which the deltaA was found to be 0.29.

Take `O=C(O)C1=C/C(=C\C=[N+]2/c3cc(O)c(O[C@@H]4O[C@H](CO)[C@@H](O)[C@H](O)[C@H]4O)cc3C[C@H]2C(=O)[O-])C[C@@H](C(=O)O)N1`: the deltaA was 0.6.

In the case of `Cc1c(C)c2c(c(C)c1O)CC[C@@](C)(CCC[C@H](C)CCC[C@H](C)CCCC(C)C)O2`, the deltaA came to 0.56.

`O=C(O[C@@H]1Cc2c(O)cc(O)cc2O[C@H]1c1cc(O)c(O)c(O)c1)c1cc(O)c(O)c(O)c1`: the deltaA is 0.92.

As to `C[C@H]1O[C@@H](OC[C@@H]2O[C@H](Oc3cc4c(O)cc(O)cc4[o+]c3-c3ccc(O)c(O)c3)[C@@H](O[C@@H]3O[C@H](CO)[C@@H](O)[C@H](O)[C@H]3O)[C@H](O)[C@H]2O)[C@@H](O)[C@@H](O)[C@@H]1O`, the deltaA was 0.28.

As for `COc1cc(/C=C/C(=O)CC(=O)/C=C/c2ccc(O)c(OC)c2)ccc1O`, the deltaA was 0.85.

Consider `CCCC/C=C\CCCCCCCCC(=O)O`, for which the deltaA came out at 0.19.

As for `C[C@H]1[C@H](C)CC[C@]2(C(=O)O)CC[C@]3(C)C(=CC[C@@H]4[C@@]5(C)CC[C@H](O)C(C)(C)[C@@H]5CC[C@]43C)[C@H]12`, the deltaA was found to be 0.43.

Regarding `COc1cc(O)c2c(=O)c(OC)c(-c3ccc(OC)c(OC)c3)oc2c1`, the deltaA turned out to be 0.23.

As for `CC(C)=CCC/C(C)=C/C=C/C(C)=C/C=C/C(C)=C/C=C/C=C(C)/C=C/C=C(C)/C=C/C=C(\C)CCC=C(C)C`, the deltaA was determined as 0.59.

For the compound `CCCCCCCCCCC(=O)O`, the deltaA was determined as 0.19.

For `COc1ccc(-c2cc(=O)c3c(O)cc(O)cc3o2)cc1`, the deltaA was found to be 0.26.

On to `CCCCCCCC(=O)O`, for which the deltaA was 0.17.

As for `COc1cc(/C=C/C(O)=C/C(=O)/C=C/c2ccc(O)cc2)ccc1O`, the deltaA is 0.61.

Turning to `COc1ccc2ccc(=O)oc2c1`, the deltaA came out at 0.18.

As to `Oc1cc(O)c2c(c1)O[C@H](c1ccc(O)c(O)c1)[C@@H](O)C2`, the deltaA turned out to be 0.88.

Take `CCCCCC/C=C\CCCC(=O)O`: the deltaA amounted to 0.17.

Regarding `O=C(O)/C=C/c1ccc(O)c(O)c1`, the deltaA was found to be 0.69.

`O=C1O[C@H]([C@@H](O)CO)C(O)=C1O`: the deltaA is 0.5.

Take `CC/C=C\C/C=C\C/C=C\CCCCCCCC(=O)OC`: the deltaA stood at 0.25.

With `O=c1cc(-c2ccc(O)c(O)c2)oc2cc(O)cc(O)c12`, the deltaA was 0.66.

As for `O=c1cc(-c2ccc(O)cc2)oc2cc(O)cc(O)c12`, the deltaA is 0.14.

For `CC1=C(/C=C/C(C)=C/C=C/C(C)=C/C=C/C=C(C)/C=C/C=C(C)/C=C/C2=C(C)CCCC2(C)C)C(C)(C)CCC1`, the deltaA was found to be 0.32.

As to `O=c1cc(-c2ccccc2)oc2c(O)c(O)ccc12`, the deltaA stood at 0.49.

For `CCCCCCCC/C=C\CCCCCCCCCCCCCC(=O)O`, the deltaA came to 0.89.

For `O=c1c(-c2ccc(O)cc2)coc2cc(O)ccc12`, the deltaA stood at 0.48.

Consider `COc1ccc(-c2cc(=O)c3ccccc3o2)cc1`, for which the deltaA came out at 0.24.

With `CCCCCCCCCCCCCCCCCCCC(=O)O`, the deltaA stood at 0.25.

As for `Oc1cccc(O)c1O`, the deltaA was 0.86.

As to `CCCCCCCC/C=C\CCCCCCCCCCCC(=O)O`, the deltaA came out at 0.68.

Turning to `O=C(O)CC(=O)OC[C@@H]1O[C@H](Oc2cc3c(O)cc(O)cc3[o+]c2-c2ccc(O)c(O)c2)[C@@H](O)[C@H](O)[C@H]1O`, the deltaA was found to be 0.2.

Turning to `O=C(O)/C=C/c1ccc2c(c1)OCO2`, the deltaA came to 0.19.

For the compound `CCCCCCCCCCCCCCCCCCCCC(=O)O`, the deltaA is 0.22.

As for `CCCCCCCCCCCCC(=O)O`, the deltaA was 0.47.

Regarding `C[C@H]1O[C@@H](Oc2cc3c(O)cc(O)cc3[o+]c2-c2ccc(O)c(O)c2)[C@@H](O[C@@H]2O[C@H](CO)[C@@H](O)[C@H](O)[C@H]2O)[C@@H](O)[C@@H]1O`, the deltaA was determined as 0.17.

In the case of `O=C(/C=C/c1ccc(O)cc1)CC(=O)/C=C/c1ccc(O)cc1`, the deltaA was determined as 0.37.

Regarding `O=C(O)c1ccc(O)cc1`, the deltaA stood at 0.13.

Turning to `COc1ccc(-c2coc3cc(O)ccc3c2=O)cc1`, the deltaA turned out to be 0.2.

The values are drawn from ChEMBL document CHEMBL1177744, “An efficient and economical MTT assay for determining the antioxidant activity of plant natural product extracts and pure compounds” (J Nat Prod, 2010).
